TRPML3 ag = human mucolipin-3 channel agonism | HEK293 TRPML3-YFP, Fluo-8 calcium fluorescence; 100% = the carbachol control signal | activation, % at 3 µM | 0.29% of 220,000 active;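 active = activation above its plate's cutoff, the mean activation of the plate's test wells plus 3 SD, cut at about 12% in these data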;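 note: 0% = DMSO only wells and 100% = carbachol wells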
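Test system – HEK293 line with stable expression of human TRPML3-YFP channel · Control set – carbachol 87 µM final as high control (100%), DMSO as low control (0%) · Signal – Fluo-8 calcium dye fluorescence, ex 470-495, em 515-575 nm · Incubation – 1-h 37 °C dye load, 5-s basal, 120-s post-compound reads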
TAAR1 antagonist = human TAAR1 antagonism | Q96RJ0 | CHO RD-HGA16 TAAR1, Fluo-8 calcium fluorescence, antagonist | inhibition, % at 3 µM | 1.5% of 360,000 active;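 active = inhibition above a per-plate cutoff, the mean inhibition of test compounds on that plate plus 3 SD, cut at about 49% in these data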;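 note: 0% = DMSO plus EC80 beta-PEA response and 100% = DMSO alone without agonist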
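System: RD-HGA16 CHO cells with stable hTAAR1 and Gα16 | Probe or stimulus: EC80 β-phenethylamine stimulus | Dosing: 3 µM, single point | Times: Dye loading 75 min at 37 °C, then 30 min room temperature | Measured by: Fluo-8 calcium-sensitive fluorescence | Read-out basis: % inhibition of agonist calcium response | Replicates: n of 1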
LANA-H2A inh = blocks KSHV LANA binding to histone H2A/H2B. inhibition, % (concentration not given with the values). 0.6% of 320,000 active. cell-free LANA-H2A/H2B peptide, fluorescence polarization; in the data active = inhibition mostly above about 10%, no sharp cut-off; inactive = mostly below about 6.7%
zfTRPN1 agonist = agonists of zebrafish TRPN1 channel | HEK293 zebrafish TRPN1-YFP, Fluo-8 calcium fluorescence; 100% = response to 87 µM carbachol | AID 1424 | 0.18% of 220,000 active | activation, % at 3 µM;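 active = activation above its plate's cutoff, the mean activation of test wells on that plate plus 3 SD, cut at about 19% in these data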;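 note: 0% = DMSO alone and 100% = 87 µM carbachol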
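Material: zebrafish TRPN1-YFP in HEK293 cells. Doses: one dose of 3 µM, 0.3% DMSO. Incubation: dye 1 h 37 °C plus 30 min RT. Measured by: intracellular calcium fluorescence with Fluo-8.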
TAAR1 agonist = agonists of human TAAR1; Q96RJ0; CHO RD-HGA16 TAAR1, Fluo-8 calcium fluorescence; vehicle wells 0%, saturating PEA agonist 100%; activation, % at 3 µM; 0.99% of 360,000 active;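 active = activation above the mean activation of all test compounds in the run plus 3 SD, cut at about 38% in these data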
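Benchmarks: low control DMSO, high control PEA (EC100); System: CHO RD-HGA16 cells carrying human TAAR1 plus Gα16; Detection: Fluo-8 fluorescence, 5 s baseline then 140 s kinetic read; Schedule: 17-24 h plating, Fluo-8 75 min 37 °C, 30 min RT; Read-out basis: % activation from peak over basal fluorescence ratio, DMSO-to-PEA scaled.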
GPR7 antag = antagonists of human GPR7 (neuropeptides B/W receptor 1); P48145; GPR7-expressing cells, fluorescence antagonist assay; inhibition, % at 4.4 µM; 1.1% of 290,000 active; in the data active = inhibition above about 16%, passing the limit was not always enough;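 note: cells stimulated with the agonist NPW; 0% = agonist with vehicle and 100% = vehicle without agonist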
Target sequence (P48145 whole entry, looked up): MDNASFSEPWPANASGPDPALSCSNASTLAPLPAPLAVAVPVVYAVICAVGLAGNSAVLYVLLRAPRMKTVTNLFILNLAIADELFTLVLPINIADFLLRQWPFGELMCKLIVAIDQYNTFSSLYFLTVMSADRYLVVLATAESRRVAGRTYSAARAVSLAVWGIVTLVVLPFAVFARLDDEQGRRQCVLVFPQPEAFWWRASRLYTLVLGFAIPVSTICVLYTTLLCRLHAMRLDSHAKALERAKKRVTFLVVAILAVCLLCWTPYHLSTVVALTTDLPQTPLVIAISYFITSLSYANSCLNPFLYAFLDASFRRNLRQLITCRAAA
nonsel antag count = nonselective antagonism, TAAR1 counter-screen; shares compounds with TAAR1 antagonist; inhibition, % at 3 µM; counterscreen cell line, calcium fluorescence, antagonist mode; AID 651780; 77% of 2,400 active; in the data active = inhibition above about 22%;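 note: CHO-Ga16 host cells stimulated with ATP at an EC80 level; 0% = agonist EC80 plus vehicle and 100% = vehicle without agonist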
TAAR1 ant conf = confirmation of human TAAR1 antagonists; shares compounds with TAAR1 antagonist; TAAR1-expressing cells, fluorescence antagonist read-out; inhibition, % at 3 µM; 40% of 2,400 active; in the data active = inhibition above about 49%;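 note: CHO-Ga16 host cells challenged with agonist PEA near its EC80; 0% = agonist at EC80 plus vehicle and 100% = vehicle with no agonist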
Ga16 nonsel ag = nonselective Ga16 agonist in TAAR1 antagonist counter-screen; shares compounds with TAAR1 antagonist; Ga16-expressing cells, calcium fluorescence, agonist counterscreen; activation, % at 3 µM; 18% of 2,400 active; AID 651953; in the data active = activation above about 12%;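 note: 0% = vehicle wells and 100% = saturating stimulus response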
TAAR1 ag counter = TAAR1 agonism, antagonist counter-screen; shares compounds with TAAR1 antagonist; hTAAR1 cell line, fluorescence activation, agonist mode; activation, % at 3 µM; 2% of 2,400 active; AID 651955; in the data active = activation above about 37%;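 note: CHO cells stably expressing TAAR1 with calcium dye readout; 0% = DMSO vehicle and 100% = full agonist response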
Starred values were filed as active, the others as inactive. This is a sample that favours compounds with a hit; in the whole collection about 3.4% have one here.

Screening CCC(=O)Nc1cccc(-c2nc3ccccc3o2)c1 returned TRPML3 ag 3, TAAR1 antagonist -2, LANA-H2A inh -2, zfTRPN1 agonist 1, TAAR1 agonist 11 and GPR7 antag 4.
O=C(CCCCCN1C(=O)[C@@H]2Cc3ccccc3CN2C1=O)Nc1cccc(F)c1 was read as TAAR1 antagonist 67*, LANA-H2A inh 2, TAAR1 agonist 8, GPR7 antag 2, nonsel antag count 42*, TAAR1 ant conf 60*, Ga16 nonsel ag 13* and TAAR1 ag counter 10.
Screening CCCCOCC1CN(CCCC)S(=O)(=O)c2c(Oc3ccc(OC)cc3)cccc2O1 (centres undefined) returned TAAR1 antagonist -11 and TAAR1 agonist 2.
Screening COc1ccccc1C(=O)Nc1ccc2c(c1)CCCN2C(=O)c1ccccc1 returned TAAR1 antagonist 25, LANA-H2A inh 2, TAAR1 agonist 2 and GPR7 antag -13.
`O=C(Nc1ccc2c(c1)CCCN2C(=O)c1cccs1)c1cccc(F)c1` gave TAAR1 antagonist 69*, LANA-H2A inh -8, TAAR1 agonist 6, GPR7 antag 3, nonsel antag count 29*, TAAR1 ant conf 45, Ga16 nonsel ag 7 and TAAR1 ag counter 3.
Cc1sc2ncnc(N3CCC(C(=O)NNC(=O)COc4ccc(Br)cc4)CC3)c2c1C was read as TAAR1 antagonist 76*, LANA-H2A inh 4, TAAR1 agonist 20, nonsel antag count 42*, TAAR1 ant conf 53*, Ga16 nonsel ag 12* and TAAR1 ag counter 21.
For Cc1nc2ccccc2c2c(N)c3ccccc3n12 the results were TRPML3 ag 1, TAAR1 antagonist 56*, LANA-H2A inh 7, zfTRPN1 agonist 1, TAAR1 agonist 10, GPR7 antag 0, nonsel antag count 22*, TAAR1 ant conf 33, Ga16 nonsel ag 7 and TAAR1 ag counter 7.
Screening OCC1CCCCN1CCNCc1cn[nH]c1-c1cccc2ccccc12 (centres undefined) returned TRPML3 ag 1, TAAR1 antagonist -20, LANA-H2A inh -2, zfTRPN1 agonist 1, TAAR1 agonist 1 and GPR7 antag 2.
For COc1ccc(OC)c(N(CC(=O)NCc2ccccc2)S(=O)(=O)c2ccc(OC)c(OC)c2)c1 the results were TAAR1 antagonist 51*, LANA-H2A inh 41*, TAAR1 agonist 14, GPR7 antag -6, nonsel antag count 22*, TAAR1 ant conf 36, Ga16 nonsel ag 9 and TAAR1 ag counter 8.
For CC(Sc1ncccn1)C(=O)N1CCc2ccccc21 (centres undefined) the results were TAAR1 antagonist -13 and TAAR1 agonist 0.
For COc1ccccc1NC(=O)c1ccc(NC(=O)COC(=O)c2ccc(O)cc2)cc1 the results were TAAR1 antagonist 65*, LANA-H2A inh -2, TAAR1 agonist 18, nonsel antag count 25*, TAAR1 ant conf 41, Ga16 nonsel ag 10 and TAAR1 ag counter 10.

Screens: PubChem, several laboratories
